Source: ChEMBL document CHEMBL5058577, “EUbOPEN Chemogenomics Library 2 (Multiplex)” (2022)

Tested on: HEK-293T
Assay: Multiplex assay against HEK293T
Type: toxicity, cell-based
Conditions: human
Outline: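 Tubulin, mitochondrial-mass and membrane-permeability phenotypes are per cents of healthy-nucleus cells. Cells were gated by CellPathfinder machine learning into Hoechst high-intensity objects or normal cells, normal cells into healthy, pyknosed or fragmented nuclei, and pyknosed cells into mitotic or apoptotic. Before that, live cells stained at seeding with Hoechst33342, BioTracker Green Microtubule Cytoskeleton Dye, MitoTracker Red and Annexin V Alexa Fluor 680 were imaged on a CQ1 microscope at 37°C and 5% CO2 after compound addition.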

[1] = 12 h, 1 µM, compound concentration 1 uM, replicate 1
[2] = 12 h, 1 µM, compound concentration 1 uM, replicate 2
[3] = 12 h, 10 µM, compound concentration 10 uM, replicate 1
[4] = 12 h, 10 µM, compound concentration 10 uM, replicate 2
[5] = 24 h, 1 µM, compound concentration 1 uM, replicate 1
[6] = 24 h, 1 µM, compound concentration 1 uM, replicate 2
[7] = 24 h, 10 µM, compound concentration 10 uM, replicate 1
[8] = 24 h, 10 µM, compound concentration 10 uM, replicate 2
[9] = 48 h, 1 µM, compound concentration 1 uM, replicate 1
[10] = 48 h, 1 µM, compound concentration 1 uM, replicate 2
[11] = 48 h, 10 µM, compound concentration 10 uM, replicate 1
[12] = 48 h, 10 µM, compound concentration 10 uM, replicate 2

CN1CCN(c2ccc(Nc3c4ccccc4nc4ccccc34)cc2)CC1.Cl.Cl.O
Population Apoptotic (%) [1]: 42%
Population Fragmented Nuclei (%) [1]: 7%
Population Healthy Nuclei (%) [1]: 81%
Population Hoechst High Intensity Objects (%) [1]: 3%
Population Membrane Permeable-Phenotype (%) [1]: 0%
Population Mitochondria Different-Phenotype (%) [1]: 50%
Population Mitotic Cells (%) [1]: 57%
Population Normal (%) [1]: 96%
Population Pyknosed Nuclei (%) [1]: 11%
Population Tubulin-Different-Phenotype (%) [1]: 28%
Total Cell Count [1]: 411
Population Apoptotic (%) [2]: 55%
Population Fragmented Nuclei (%) [2]: 4%
Population Healthy Nuclei (%) [2]: 90%
Population Hoechst High Intensity Objects (%) [2]: 1%
Population Mitochondria Different-Phenotype (%) [2]: 59%
Population Mitotic Cells (%) [2]: 45%
Population Normal (%) [2]: 98%
Population Pyknosed Nuclei (%) [2]: 5%
Population Tubulin-Different-Phenotype (%) [2]: 20%
Total Cell Count [2]: 364
Population Apoptotic (%) [3]: 100%
Population Fragmented Nuclei (%) [3]: 24%
Population Healthy Nuclei (%) [3]: 74%
Population Hoechst High Intensity Objects (%) [3]: 1%
Population Membrane Permeable-Phenotype (%) [3]: 0%
Population Mitochondria Different-Phenotype (%) [3]: 99%
Population Mitotic Cells (%) [3]: 0%
Population Normal (%) [3]: 98%
Population Pyknosed Nuclei (%) [3]: 1%
Population Tubulin-Different-Phenotype (%) [3]: 97%
Total Cell Count [3]: 234
Population Fragmented Nuclei (%) [4]: 40%
Population Healthy Nuclei (%) [4]: 58%
Population Hoechst High Intensity Objects (%) [4]: 0%
Population Mitochondria Different-Phenotype (%) [4]: 100%
Population Normal (%) [4]: 99%
Population Tubulin-Different-Phenotype (%) [4]: 92%
Total Cell Count [4]: 194
Population Apoptotic (%) [5]: 42%
Population Fragmented Nuclei (%) [5]: 9%
Population Healthy Nuclei (%) [5]: 84%
Population Hoechst High Intensity Objects (%) [5]: 2%
Population Membrane Permeable-Phenotype (%) [5]: 0%
Population Mitochondria Different-Phenotype (%) [5]: 40%
Population Mitotic Cells (%) [5]: 57%
Population Normal (%) [5]: 97%
Population Pyknosed Nuclei (%) [5]: 5%
Population Tubulin-Different-Phenotype (%) [5]: 14%
Total Cell Count [5]: 455
Population Apoptotic (%) [6]: 46%
Population Healthy Nuclei (%) [6]: 86%
Population Hoechst High Intensity Objects (%) [6]: 0%
Population Mitochondria Different-Phenotype (%) [6]: 44%
Population Mitotic Cells (%) [6]: 53%
Population Normal (%) [6]: 99%
Population Pyknosed Nuclei (%) [6]: 4%
Population Tubulin-Different-Phenotype (%) [6]: 12%
Total Cell Count [6]: 362
Population Apoptotic (%) [7]: 100%
Population Fragmented Nuclei (%) [7]: 28%
Population Healthy Nuclei (%) [7]: 69%
Population Hoechst High Intensity Objects (%) [7]: 2%
Population Membrane Permeable-Phenotype (%) [7]: 0%
Population Mitochondria Different-Phenotype (%) [7]: 100%
Population Mitotic Cells (%) [7]: 0%
Population Normal (%) [7]: 97%
Population Pyknosed Nuclei (%) [7]: 2%
Population Tubulin-Different-Phenotype (%) [7]: 92%
Total Cell Count [7]: 247
Population Fragmented Nuclei (%) [8]: 45%
Population Healthy Nuclei (%) [8]: 53%
Population Hoechst High Intensity Objects (%) [8]: 0%
Population Normal (%) [8]: 99%
Population Pyknosed Nuclei (%) [8]: 0%
Population Tubulin-Different-Phenotype (%) [8]: 91%
Total Cell Count [8]: 206
Population Apoptotic (%) [9]: 45%
Population Fragmented Nuclei (%) [9]: 11%
Population Healthy Nuclei (%) [9]: 82%
Population Hoechst High Intensity Objects (%) [9]: 3%
Population Membrane Permeable-Phenotype (%) [9]: 0%
Population Mitochondria Different-Phenotype (%) [9]: 30%
Population Mitotic Cells (%) [9]: 54%
Population Normal (%) [9]: 96%
Population Pyknosed Nuclei (%) [9]: 6%
Population Tubulin-Different-Phenotype (%) [9]: 16%
Total Cell Count [9]: 581
Population Apoptotic (%) [10]: 60%
Population Fragmented Nuclei (%) [10]: 10%
Population Healthy Nuclei (%) [10]: 85%
Population Hoechst High Intensity Objects (%) [10]: 1%
Population Mitochondria Different-Phenotype (%) [10]: 36%
Population Mitotic Cells (%) [10]: 40%
Population Normal (%) [10]: 98%
Population Pyknosed Nuclei (%) [10]: 3%
Population Tubulin-Different-Phenotype (%) [10]: 12%
Total Cell Count [10]: 411
Population Apoptotic (%) [11]: 100%
Population Fragmented Nuclei (%) [11]: 34%
Population Healthy Nuclei (%) [11]: 56%
Population Hoechst High Intensity Objects (%) [11]: 11%
Population Membrane Permeable-Phenotype (%) [11]: 0%
Population Mitochondria Different-Phenotype (%) [11]: 100%
Population Mitotic Cells (%) [11]: 0%
Population Normal (%) [11]: 88%
Population Pyknosed Nuclei (%) [11]: 9%
Population Tubulin-Different-Phenotype (%) [11]: 88%
Total Cell Count [11]: 318
Population Apoptotic (%) [12]: 66%
Population Fragmented Nuclei (%) [12]: 52%
Population Healthy Nuclei (%) [12]: 46%
Population Hoechst High Intensity Objects (%) [12]: 5%
Population Mitochondria Different-Phenotype (%) [12]: 99%
Population Mitotic Cells (%) [12]: 33%
Population Normal (%) [12]: 94%
Population Pyknosed Nuclei (%) [12]: 1%
Population Tubulin-Different-Phenotype (%) [12]: 89%
Total Cell Count [12]: 272
